In ChEMBL document CHEMBL1123433, “Synthesis of anthraquinonyl glucosaminosides and studies on the influence of aglycone hydroxyl substitution on superoxide generation, DNA binding, and antimicrobial properties” (J Med Chem, 1986):
Converted amounts (≈) assume the structure as drawn.

Key:
Format in all cases: functional
Staphylococcus aureus [1] = assay: Compound was tested for antibacterial activity against Staphylococcus aureus ATCC 25923
Procedure, shortened: (§1)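 MICs were found by agar dilution. Test compounds were dissolved in water or in dimethyl sulfoxide, and the mixture was added to the agar before it set.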

Streptococcus pyogenes = assay: Compound was tested for antibacterial activity against Strep. pyogenes ATCC 19615; procedure, shortened: as §1
Bacillus cereus = assay: Compound was tested for antibacterial activity against Bacillus cereus WSU-60; procedure, shortened: as §1
Staphylococcus aureus [2] = assay: Compound was tested for antibacterial activity against Staphylococcus aureus ATCC 9144; procedure, shortened: as §1
[3] = tested on: Staphylococcus epidermidis; assay: Compound was tested for antibacterial activity against Staph. epidermidis ATCC 12228; procedure, shortened: as §1
Staphylococcus aureus [4] = assay: Compound was tested for antibacterial activity against Staphylococcus aureus WSU-196E; procedure, shortened: as §1
Rattus norvegicus = species on record: Rattus norvegicus; assay: Compound was tested for effect of glycoside on superoxide production in rat heart sarcosomes; parameters: unit not given here
Procedure, shortened: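 Male Sprague-Dawley rat ventricles were homogenized in 100 mM KCl, 5 mM histidine, pH 7.3. The microsomal (sarcosomal) pellet was taken at 100000g and resuspended in 0.15 M K3PO4, 1 mM EDTA, pH 7.4. Sarcosomes came from six rats prepared concurrently. Each 1 mL reaction held acetylated cytochrome c (38-53 nmol), 300-500 µg protein and 0.1 mM compound. NADPH started the reaction. A550 rise was followed at 37 °C and reported as mean ± SEM, N = 3, with an F test.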

Bacillus subtilis = assay: Compound was tested for antibacterial activity against Bacillus subtilis ATCC E6051; procedure, shortened: as §1
[5] = tested on: Corynebacterium diphtheriae; assay: Compound was tested for antibacterial activity against Corynebacterium diphtheria WSU; procedure, shortened: as §1

Compound: NC1C(OCc2cc(O)c3c(c2)C(=O)c2cccc(O)c2C3=O)OC(O)C(O)C1O (configuration not stated)
- MIC (Staphylococcus aureus [1]): > 200 mg/L
- MIC (Streptococcus pyogenes): 10 mg/L (≈ 24 µM)
- MIC (Bacillus cereus): 200 mg/L (≈ 479 µM)
- MIC (Staphylococcus aureus [2]): 50 mg/L (≈ 120 µM)
- MIC [3]: 20 mg/L (≈ 47.9 µM)
- MIC (Staphylococcus aureus [4]): > 200 mg/L
- Activity (Rattus norvegicus): 10.1
- MIC (Bacillus subtilis): > 200 mg/L
- MIC [5]: 100 mg/L (≈ 240 µM)

Compound: NC1C(OCc2cc(O)c3c(c2O)C(=O)c2ccccc2C3=O)OC(O)C(O)C1O (configuration not stated)
- MIC (Staphylococcus aureus [1]): 100 mg/L (≈ 240 µM)
- MIC (Streptococcus pyogenes): 10 mg/L (≈ 24 µM)
- MIC (Bacillus cereus): 50 mg/L (≈ 120 µM)
- MIC (Staphylococcus aureus [2]): 50 mg/L (≈ 120 µM)
- MIC [3]: 20 mg/L (≈ 47.9 µM)
- MIC (Staphylococcus aureus [4]): > 200 mg/L
- Activity (Rattus norvegicus): 12.8
- MIC (Bacillus subtilis): 50 mg/L (≈ 120 µM)
- MIC [5]: 100 mg/L (≈ 240 µM)

Compound: NC1C(OCc2ccc3c(c2O)C(=O)c2c(O)cccc2C3=O)OC(O)C(O)C1O (configuration not stated)
- MIC (Staphylococcus aureus [1]): 100 mg/L (≈ 240 µM)
- MIC (Streptococcus pyogenes): 50 mg/L (≈ 120 µM)
- MIC (Bacillus cereus): 50 mg/L (≈ 120 µM)
- MIC (Staphylococcus aureus [2]): 200 mg/L (≈ 479 µM)
- MIC [3]: 50 mg/L (≈ 120 µM)
- MIC (Staphylococcus aureus [4]): 200 mg/L (≈ 479 µM)
- Activity (Rattus norvegicus): 10.5
- MIC (Bacillus subtilis): 50 mg/L (≈ 120 µM)
- MIC [5]: 50 mg/L (≈ 120 µM)

Compound: NC1C(OCc2ccc3c(c2)C(=O)c2ccccc2C3=O)OC(O)C(O)C1O (configuration not stated)
- MIC (Staphylococcus aureus [1]): > 200 mg/L
- MIC (Streptococcus pyogenes): 100 mg/L (≈ 259 µM)
- MIC (Bacillus cereus): > 200 mg/L
- MIC (Staphylococcus aureus [2]): > 200 mg/L
- MIC [3]: 200 mg/L (≈ 519 µM)
- MIC (Staphylococcus aureus [4]): > 200 mg/L
- Activity (Rattus norvegicus): 2.31
- MIC (Bacillus subtilis): > 200 mg/L
- MIC [5]: > 200 mg/L

Compound: NC1C(OCc2ccc3c(c2O)C(=O)c2ccccc2C3=O)OC(O)C(O)C1O (configuration not stated)
- MIC (Staphylococcus aureus [1]): 200 mg/L (≈ 498 µM)
- MIC (Streptococcus pyogenes): 20 mg/L (≈ 49.8 µM)
- MIC (Bacillus cereus): 100 mg/L (≈ 249 µM)
- MIC (Staphylococcus aureus [2]): 200 mg/L (≈ 498 µM)
- MIC [3]: 20 mg/L (≈ 49.8 µM)
- MIC (Staphylococcus aureus [4]): 200 mg/L (≈ 498 µM)
- Activity (Rattus norvegicus): 5.49
- MIC (Bacillus subtilis): 50 mg/L (≈ 125 µM)
- MIC [5]: 100 mg/L (≈ 249 µM)

Compound: COc1cccc2c1C(=O)c1c(O)c3c(c(O)c1C2=O)C[C@@](O)(C(C)=O)C[C@@H]3O[C@H]1C[C@H](N)[C@H](O)[C@H](C)O1 [DAUNORUBICIN]
- MIC (Staphylococcus aureus [1]): 20 mg/L (≈ 37.9 µM)
- MIC (Streptococcus pyogenes): < 5 mg/L
- MIC (Bacillus cereus): < 5 mg/L
- MIC (Staphylococcus aureus [2]): < 5 mg/L
- MIC [3]: < 5 mg/L
- MIC (Staphylococcus aureus [4]): < 5 mg/L
- Activity (Rattus norvegicus): 2.76
- MIC (Bacillus subtilis): < 5 mg/L
- MIC [5]: < 5 mg/L

Compound: COc1cccc2c1C(=O)c1c(O)c3c(c(O)c1C2=O)C[C@@](O)(C(=O)CO)C[C@@H]3O[C@H]1C[C@H](N)[C@H](O)[C@H](C)O1 [DOXORUBICIN]
- MIC (Staphylococcus aureus [1]): 200 mg/L (≈ 368 µM)
- MIC (Streptococcus pyogenes): < 5 mg/L
- MIC (Bacillus cereus): 10 mg/L (≈ 18.4 µM)
- MIC (Staphylococcus aureus [2]): 20 mg/L (≈ 36.8 µM)
- MIC [3]: < 5 mg/L
- MIC (Staphylococcus aureus [4]): 10 mg/L (≈ 18.4 µM)
- MIC (Bacillus subtilis): 20 mg/L (≈ 36.8 µM)
- MIC [5]: 20 mg/L (≈ 36.8 µM)
